Screening results deposited in PubChem BioAssay by Johns Hopkins Ion Channel Center.
Rows were chosen to be rich in hits. Some 3.7% of all compounds tested hit in one or more screens of this group.
KCNK3 block – human KCNK3 channel inhibitors, primary screen, CHO cells, FluxOR thallium flux, B-score. Potassium channel subfamily K member 3 (Homo sapiens), O14649. FluxOR fluorescence; hits give low values. B-score at 10 µM. 0.84% of 340,000 active;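 active means B-score under library mean minus 4 SD, starting fluorescence ratio at most library mean plus 5 SD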;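 further: more negative B-score means stronger inhibition of thallium flux through KCNK3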
KCNQ1 pot – potentiators or activators of KCNQ1 channel, primary screen, cell-based, thallium flux, high-throughput. CHO-K1 KCNQ1, thallium flux FluxOR fluorescence; hits give high values. 0.35% of 310,000 active. Potassium voltage-gated channel subfamily KQT member 1 (Homo sapiens), P51787. B-score at 10 µM;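 active means fluorescence ratio B-score, a plate-corrected score, at least three library SD, with initial intensity B-score within 5 SD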
Target sequence (P51787 whole entry, looked up): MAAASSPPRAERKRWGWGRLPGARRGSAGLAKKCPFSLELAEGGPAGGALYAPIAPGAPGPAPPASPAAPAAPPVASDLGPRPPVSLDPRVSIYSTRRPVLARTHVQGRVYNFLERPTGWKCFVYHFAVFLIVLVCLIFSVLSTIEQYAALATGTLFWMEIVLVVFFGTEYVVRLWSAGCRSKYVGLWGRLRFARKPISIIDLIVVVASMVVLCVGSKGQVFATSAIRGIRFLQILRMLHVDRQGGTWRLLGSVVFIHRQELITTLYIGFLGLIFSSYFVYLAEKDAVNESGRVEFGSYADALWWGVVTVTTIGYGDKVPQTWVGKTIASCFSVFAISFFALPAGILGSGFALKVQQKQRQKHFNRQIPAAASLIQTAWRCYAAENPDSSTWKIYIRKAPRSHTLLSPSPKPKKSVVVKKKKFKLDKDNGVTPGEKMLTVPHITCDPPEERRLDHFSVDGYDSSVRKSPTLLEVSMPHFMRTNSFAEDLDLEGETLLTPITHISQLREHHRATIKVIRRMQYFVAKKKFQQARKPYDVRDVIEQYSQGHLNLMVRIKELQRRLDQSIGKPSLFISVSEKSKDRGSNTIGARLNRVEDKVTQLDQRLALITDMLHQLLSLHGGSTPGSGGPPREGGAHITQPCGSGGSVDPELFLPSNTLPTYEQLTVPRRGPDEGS
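Doses: Single concentration per compound, DMSO matched to controls | Test system: KCNQ1-transfected CHO-K1 cells | Timing: 90 min dye loading and 20 min compound exposure, both at room temperature | Measured by: Kinetic FluxOR thallium fluorescence, 10-s 1-Hz baseline, 110-s post-stimulus read | Medium: Assay buffer with matched DMSO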
KCNQ1 block – inhibitors of human KCNQ1 channel, primary screen, cell-based, thallium flux, high-throughput | Potassium voltage-gated channel subfamily KQT member 1 (Homo sapiens), P51787 | CHO-K1 KCNQ1, FluxOR thallium flux fluorescence; hits give high values | B-score at 10 µM | 1.3% of 310,000 active | AID 2642, 2010;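 active means compounds whose thallium flux B-score, printed positive for inhibition, exceeds three library SD while starting fluorescence stays within three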;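 further: channel opened by potassium depolarization with thallium stimulus after 20 min compound exposure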
KCNK9 inh – KCNK9 potassium channel inhibitors, primary screen, HEK293 cells, thallium flux; B-score at 10 µM; 1.2% of 310,000 active; FluxOR thallium flux fluorescence; hits give low values; Potassium channel subfamily K member 9 (Homo sapiens), Q9NPC2;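 active means ratio B-score over 3 SD below the library mean, with starting fluorescence within 5 SD of its mean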;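 further: negative B-score means less thallium flux so channel inhibition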
Kir21 block – inhibitors of mouse Kir2.1 inward-rectifier potassium channel; HEK293-Kir2.1, FluxOR thallium flux fluorescence; hits give low values; 0.85% of 310,000 active; Inward rectifier potassium channel 2 (Mus musculus), P35561; AID 1672, 2009; B-score at 10 µM;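 active means fluorescence ratio B-score at or below minus 3 SD of library scores, with starting-brightness B-score within 2 SD, cut at about -4.2 in these data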;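 further: channel flux triggered by added potassium and thallium sulfate stimulus; B-score of peak minus minimum fluorescence over baseline after thallium stimulus; more negative B-score means stronger Kir2.1 block with less thallium influx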
hERG rescue – hERG rescue from dofetilide block, primary screen, cell-based, CHO-hERG, FluxOR thallium flux, dofetilide IC70; 0.51% of 310,000 active; activation (rescue from dofetilide block), less the hit threshold, % at 10 µM; dofetilide IC70 present; Voltage-gated inwardly rectifying potassium channel KCNH2 (Homo sapiens), Q12809;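 active means activation above the mean of controls blocked by dofetilide plus 5 SD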;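 further: thallium influx through hERG after potassium depolarization seen as dye fluorescence rise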
KCNK9 inh conf – KCNK9 potassium channel inhibitors, confirmation, HEK293 cells, thallium flux, duplicate | shares compounds with KCNK9 inh | FluxOR thallium flux fluorescence | inhibition, % at 10 µM | 43% of 4,900 active;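 active means thallium signal inhibited by more than 5 SD of the compound-free buffer control wells, on both duplicate plates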
Kir2-1 spec – mouse Kir2.1 channel inhibition, confirmation, selectivity assay for KCNK9 modulator project, cell-based, HEK293, thallium flux; 4% of 4,900 active; Kir2.1 cells, FluxOR thallium flux fluorescence; inhibition, % at 10 µM; AID 492993, 2010; shares compounds with KCNK9 inh;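 active means thallium signal drop more than 5 SD beyond the mean of the no-compound control wells, seen in both duplicate plates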;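 further: signal is fluorescence rise after thallium addition divided by baseline fluorescence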
KCNK9 uninduced – thallium flux in non-induced HEK293 cells, confirmation, counter-screen for KCNK9 inhibitor project, cell-based, second counter screen, non-induced KCNK9-HEK293; shares compounds with KCNK9 inh; FluxOR thallium flux; inhibition, % at 10 µM; 40% of 4,900 active; AID 492997, 2010;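 active means thallium signal drop beyond 5 SD of the untreated control mean, on both duplicate plates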
Large screens that a line does not name were inactive (follow-up assays come after a bar, where shown).

CCOC(=O)C1=C(C)N(C)C(=S)N(C)C1c1ccc(OC)cc1 (configuration not stated)	none
CCCCNC(=O)c1onc(CSc2cc(C)cc(C)c2)c1C(=O)NCCCC	none | KCNK9 inh conf inactive | Kir2-1 spec inactive | KCNK9 uninduced inactive
NC(=O)CC(NC(=O)c1ccc(Br)cc1)c1ccc(N2CCC(Cc3ccccc3)CC2)c([N+](=O)[O-])c1 (configuration not stated)	KCNK9 inh -9.5 | KCNK9 inh conf 55% | Kir2-1 spec inactive | KCNK9 uninduced 32%
CCOC(=O)C1C(=O)C=C(c2cccs2)CC1c1ccccc1 (configuration not stated)	none
CCOc1ccc(C(=O)Nc2cccc(C(=O)O)c2)cc1Cl	none
COc1cc(NC(=O)CCc2c(C)noc2C)c(Cl)cc1C(=O)O	none (no result: KCNQ1 pot, KCNQ1 block, KCNK9 inh, Kir21 block, hERG rescue)
CC(=O)c1ccc(N2C(=O)CC(N3CCN(S(=O)(=O)c4cc(C)ccc4C)CC3)C2=O)cc1 (configuration not stated)	none (no result: KCNQ1 pot, KCNQ1 block, KCNK9 inh, Kir21 block, hERG rescue)
COc1ccc(C2(C(=O)NCCc3ccccc3)CCCC2)cc1	none
Cc1ccc(-c2nc3ncccc3o2)cc1NC(=O)c1cccs1	none
Cn1c(N)c(S(=O)(=O)NCc2ccc(F)cc2)c(=O)n(C)c1=O	none
CCCCOc1ccc(CSCCNC(=S)Nc2ccccc2)cc1	none
CC1CCCN(S(=O)(=O)c2ccc(S(=O)(=O)N3CCCC3)cc2)C1 (configuration not stated)	none
O=C(NCC1CCCN1S(=O)(=O)c1ccccc1)c1cccc(Cl)c1 (configuration not stated)	none
CCN(CC)c1ccc(CNc2ccc(Br)cn2)cc1	none | KCNK9 inh conf inactive | Kir2-1 spec inactive | KCNK9 uninduced inactive
COc1cc(C)nc(N(Cc2ccccc2)S(=O)(=O)c2ccccc2)n1	KCNK9 inh -16 | KCNK9 inh conf 56% | Kir2-1 spec inactive | KCNK9 uninduced 44%
O=C(NC1CCCCC1)C(c1ccccc1)N1CCCC1 (configuration not stated)	none
CC(C)C[C@H]1CN=C(Nc2ccccc2)N1CC1CCC(C)CC1 (some centres not stated)	none
Cc1ccccc1CNS(=O)(=O)c1ccccc1[N+](=O)[O-]	none
CCOc1ccc(C(C)=O)cc1CSc1nnc(-c2ccoc2C)n1N	KCNK9 inh -9.22 | KCNK9 inh conf 45.0% | Kir2-1 spec inactive | KCNK9 uninduced 30.5%
O=C(O)c1ccc(S(=O)(=O)N2CCSCC2)cc1	none
COc1ccc(CNc2nc3ccccc3n2Cc2ccc(C)cc2)cc1OC	KCNK9 inh -8.5 | KCNK9 inh conf 28% | Kir2-1 spec inactive | KCNK9 uninduced inactive
Cc1cccc(-c2noc(CN(C(=O)CCc3ccccc3)C(C)C)n2)c1	none | KCNK9 inh conf inactive | Kir2-1 spec inactive | KCNK9 uninduced 26%
O=C(Nc1ccc(F)cc1)N(Cc1cccs1)Cc1cc2cc3c(cc2[nH]c1=O)OCO3	KCNK9 inh -10.8 | KCNK9 inh conf inactive | Kir2-1 spec inactive | KCNK9 uninduced 42.5%
Cc1ccc(NC(=O)Nc2cccc([N+](=O)[O-])c2)nc1	none
CCOC(=O)c1ccc(-n2c(C)nc3c(cnn3-c3ccc(Cl)cc3)c2=O)cc1	none
COC(=O)C(C)NC(=O)C1CCCN1C(=O)CNC(=O)OCc1ccccc1 (configuration not stated)	none
CN(CC(=O)NC1CCCCCCC1)S(=O)(=O)c1cccc2cccnc12	none | KCNK9 inh conf inactive | Kir2-1 spec inactive | KCNK9 uninduced inactive
CCCCN(CCCC)c1ccc(C(=O)c2ccccc2C(=O)O)c(O)c1	KCNQ1 pot 18 | KCNK9 inh conf inactive | Kir2-1 spec inactive | KCNK9 uninduced inactive
Cc1ccc(C)c2nc3sc(C(=O)N4CCCc5ccccc54)c(N)c3cc12	KCNK9 inh -9.13 | KCNK9 inh conf 39.0% | Kir2-1 spec inactive | KCNK9 uninduced 73.0%
O=C(O)CCNC(=O)c1ccc(Br)o1	none
Clc1cccc2sc(N3CCN(c4ccccc4)CC3)nc12	KCNK9 inh -14 | KCNK9 inh conf 36% | Kir2-1 spec inactive | KCNK9 uninduced 36%
CC(=O)CCC1C2C(O)C(C(C)C)C(OC(=O)/C=C/c3ccccc3)CC12C (configuration not stated)	none | KCNK9 inh conf inactive | Kir2-1 spec inactive | KCNK9 uninduced inactive
O=C(Nc1ccccc1)O[C@@H]1C[C@H]2CCCC(=O)N3CC[C@@H](C1)[C@@H]23	none (no result: KCNQ1 pot, KCNQ1 block, KCNK9 inh, Kir21 block, hERG rescue)
COc1ccc(CC2(C)OC(c3ccccc3)=NN2C(C)=O)cc1 (configuration not stated)	Kir21 block -6.3 | KCNK9 inh conf inactive | Kir2-1 spec inactive | KCNK9 uninduced inactive
CS(=O)(=O)N(CC(=O)NCc1ccncc1)c1cc(Cl)ccc1Cl	none
Cc1ccc(C(c2nnnn2C(C)(C)C)N(Cc2ccco2)Cc2cccs2)cc1 (configuration not stated)	KCNK9 inh -17.2 | KCNK9 inh conf 65.5% | Kir2-1 spec inactive | KCNK9 uninduced 30.5%
Nc1[nH]n2c(=O)c3c(nc2c1N=Nc1ccc(Cl)cc1)CCCC3	KCNK9 inh -9.62 | KCNK9 inh conf 39.0% | Kir2-1 spec inactive | KCNK9 uninduced inactive
COc1ccccc1CNC(=O)CCCN1C(=O)COc2ccc(C)cc21	none | KCNK9 inh conf inactive | Kir2-1 spec inactive | KCNK9 uninduced inactive
O=C(O)CC1c2ccccc2C=Cc2ccccc21	none
COc1cc(SC#N)ccc1N=Cc1c(C)[nH]n(-c2ccc(C)c(C)c2)c1=O	none | KCNK9 inh conf inactive | Kir2-1 spec inactive | KCNK9 uninduced inactive
CC(=O)Nc1cc(-c2ccc(Cl)cc2)[nH]n1	none
